Test results published in ChEMBL document CHEMBL1122809, “Improved synthesis and antitumor activity of 2-bromo-2'-deoxyadenosine” (1984).

Tests used:
L1210 [1] = assay: Antitumor activity expressed as life span was determined against inoculated L1210 leukemia cells (1*10e5) in mice by 22.5 mg/kg dosage of compound (qd (x 3), for days 1,5,9); assay type: functional, Mus musculus
Method in brief: (§1)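 Female mice (~18 g, housed six per cage) received L1210 cells intraperitoneally on day 0. Drug was made fresh and injected at 0.01 mL/g; the stated dose is per injection. Controls received the same volume of 0.154 M NaCl. Survival was followed, with deaths assigned to tumour by necropsy or to drug toxicity by set criteria. Life span is given as mean ± SD.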

L1210 [2] = assay: Antitumor activity expressed as life span was determined against inoculated L1210 leukemia cells (1*10e6) in mice by 90 mg/kg dosage of compound (qd (x 3), for days 1- 7); assay type: functional, Mus musculus; method in brief: as §1
L1210 [3] = assay: Antitumor activity expressed as life span was determined against inoculated L1210 leukemia cells (1*10e5) in mice by 11.3 mg/kg dosage of compound (qd (x 3), for days 1, 4, 7); assay type: functional, Mus musculus; method in brief: as §1
L1210 [4] = assay: Antitumor activity expressed as life span was determined against inoculated L1210 leukemia cells (1*10e5) in mice by 45 mg/kg dosage of compound (qd (x 3), for days 1,5,9); assay type: functional, Mus musculus; method in brief: as §1
L1210 [5] = assay: Antitumor activity expressed percentage increase in life span was determined against inoculated L1210 leukemia cells (1*10e5) in mice by 17.3 mg/kg dosage of compound (qd (x 3), for days 1,5,9); assay type: functional; conditions: Mus musculus
Method in brief: (§2)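 L1210 cells were given intraperitoneally to female mice (~18 g). Freshly prepared drug was injected at 0.01 mL/g, dose per injection, and saline-injected controls were run. The end point was duration of survival. ILS was calculated as percent increase in mean life span over controls. Mice surviving 60 days or more counted as long-term survivors, scored as 60 days.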

L1210 [6] = assay: Antitumor activity expressed percentage increase in life span was determined against inoculated L1210 leukemia cells (1*10e5) in mice by 22.5 mg/kg dosage of compound (qd (x 3), for days 1,5,9); assay type: functional; conditions: Mus musculus; method in brief: as §2
L1210 [7] = assay: Antitumor activity expressed as life span was determined against inoculated L1210 leukemia cells (1*10e6) in mice by 22.5 mg/kg dosage of compound (qd (x 3), for days 1, 4, 7); assay type: functional, Mus musculus; method in brief: as §1
L1210 [8] = assay: Antitumor activity expressed percentage increase in life span was determined against inoculated L1210 leukemia cells (1*10e5) in mice by 11.3 mg/kg dosage of compound (qd (x 3), for days 1, 4, 7); assay type: functional; conditions: Mus musculus; method in brief: as §2
M5076 [9] = assay: Antitumor activity was evaluated by measuring mean life span in tumor (M5076) inoculated mice at 11.3 mg/kg (qd3hx8),days 1-34; assay type: functional, Mus musculus
Method in brief: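 Female mice of about 18 g received subcutaneous M5076 implants matching those used for serial passage. Drug was freshly prepared and injected at 0.01 mL/g every 3 h (×8) on every 3rd day from day 1 to day 34, with the dose stated per injection. Controls received 0.154 M NaCl. Groups held 18 mice (11 in one group). Mean life span was reported as mean ± SD, and tumor volume was also assessed.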

M5076 [10] = assay: Antitumor activity was evaluated by measuring mean life span in tumor (M5076) inoculated mice at 22.5 mg/kg (qd3hx8),days 1,4,7,15,18,21; assay type: functional, Mus musculus
Method in brief: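 Female mice of about 18 g received subcutaneous M5076 implants like those used for serial passage. Drug was prepared just before use and injected at 0.01 mL/g every 3 h (×8) on days 1, 4, 7, 15, 18 and 21, with the dose stated per injection. Controls received 0.154 M NaCl, and groups held 18 mice. Survival and tumor volume were recorded, and %ILS was derived from mean life span.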

B16 melanoma (mouse) [11] = assay: Antitumor activity expressed percentage increase in life span was determined against inoculated B16 melanoma in mice by 22.5 mg/kg dosage of compound (qd3hx8), for days 1,4,7,10,13,16
L1210 [12] = assay: Antitumor activity expressed percentage increase in life span was determined against inoculated L1210 leukemia cells (1*10e6) in mice by 22.5 mg/kg dosage of compound (qd (x 3), for days 1, 4, 7,10,13,16); assay type: functional; conditions: Mus musculus; method in brief: as §2
L1210 [13] = assay: Antitumor activity expressed percentage increase in life span was determined against inoculated L1210 leukemia cells (1*10e5) in mice by 5.6 mg/kg dosage of compound (qd (x 3), for days 1, 4, 7,10,13,16); assay type: functional; conditions: Mus musculus; method in brief: as §2
L1210 [14] = assay: Antitumor activity expressed percentage increase in life span was determined against inoculated L1210 leukemia cells (1*10e6) in mice by 110 mg/kg dosage of compound (qd (x 3), for days 1-7); assay type: functional; conditions: Mus musculus; method in brief: as §2
L1210 [15] = assay: Antitumor activity expressed percentage increase in life span was determined against inoculated L1210 leukemia cells (1*10e6) in mice by 70 mg/kg dosage of compound (qd (x 3), for days 1, 4, 7); assay type: functional; conditions: Mus musculus
Method in brief: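 Female mice of about 18 g (BDF1, DBA/2 or C57Bl/6 stocks used) were inoculated intraperitoneally with 1 × 10^6 L1210 cells. Freshly prepared drug was given once daily from about 24 h after inoculation at 0.01 mL/g, with the dose stated per injection. Controls received 0.154 M NaCl, and groups held 6 mice. %ILS was taken from mean survival, with mice alive at 60 days or more counted as 60 days.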

L1210 [16] = assay: Antitumor activity expressed as life span was determined against inoculated L1210 leukemia cells (1*10e6) in mice by 5.6 mg/kg dosage of compound (qd (x 3), for days 1, 4, 7); assay type: functional, Mus musculus; method in brief: as §1
L1210 [17] = assay: Antitumor activity expressed percentage increase in life span was determined against inoculated L1210 leukemia cells (1*10e6) in mice by 5.6 mg/kg dosage of compound (qd (x 3), for days 1, 4, 7,10,13,16); assay type: functional; conditions: Mus musculus
L1210 [18] = assay: Antitumor activity expressed as life span was determined against inoculated L1210 leukemia cells (1*10e6) in mice by 90 mg/kg dosage of compound (qd (x 3), for days 1, 4, 7); assay type: functional, Mus musculus; method in brief: as §1
L1210 [19] = assay: Antitumor activity expressed percentage increase in life span was determined against inoculated L1210 leukemia cells (1*10e5) in mice by 5.6 mg/kg dosage of compound (qd (x 3), for days 1,5,9); assay type: functional; conditions: Mus musculus; method in brief: as §2
L1210 [20] = assay: Antitumor activity expressed as life span was determined against inoculated L1210 leukemia cells (1*10e5) in mice by 5.6 mg/kg dosage of compound (qd (x 3), for days 1,5,9); assay type: functional, Mus musculus; method in brief: as §1
L1210 [21] = assay: Antitumor activity expressed as life span was determined against inoculated L1210 leukemia cells (1*10e5) in mice by 5.6 mg/kg dosage of compound (q 3 h (x 8), for days 1, 4, 7,10,13,16)
B16 melanoma (mouse) [22] = assay: Antitumor activity was evaluated by measuring mean life span in tumor (B16 melanoma) inoculated mice at 22.5 mg/kg (qd3hx8),days 1,4,7,10
L1210 [23] = assay: Antitumor activity expressed as life span was determined against inoculated L1210 leukemia cells (1*10e6) in mice by 45 mg/kg dosage of compound (qd (x 3), for days 1, 4, 7); assay type: functional, Mus musculus; method in brief: as §1

## Nc1nc(Br)nc2c1ncn2[C@H]1C[C@H](O)[C@@H](CO)O1
L1210 [1]
  Life span: 21.42 days
L1210 [2]
  Life span: 4.83 days
L1210 [3]
  Life span: 14.33 days
L1210 [4]
  Life span: 37.73 days
L1210 [5]
  ILS at 17.3 mg/kg: 81%
L1210 [6]
  ILS at 22.5 mg/kg: 176%
L1210 [7]
  Life span: 15 days
L1210 [8]
  ILS at 11.3 mg/kg: 95%
M5076 [9]
  Life span: 39.72 days
M5076 [10]
  Life span: 43.33 days
B16 melanoma (mouse) [11]
  ILS at 22.5 mg/kg: 10%
L1210 [12]
  ILS at 22.5 mg/kg: 127%
L1210 [13]
  ILS at 5.6 mg/kg: 45%
L1210 [14]
  ILS at 110 mg/kg: 0%
L1210 [15]
  ILS at 70 mg/kg: 3%
L1210 [16]
  Life span: 11.08 days
L1210 [17]
  ILS at 5.6 mg/kg: 48%
L1210 [18]
  Life span: 7 days
L1210 [19]
  ILS at 5.6 mg/kg: 59%
L1210 [20]
  Life span: 12.36 days
L1210 [21]
  Life span: 11.83 days
B16 melanoma (mouse) [22]
  Life span: 20.89 days
L1210 [23]
  Life span: 13.5 days
